Compound activity: PubChem BioAssay, Johns Hopkins Ion Channel Center
Compounds with a hit are over-represented: about 3.5% of the library has one in this group of screens.
RGS4 block: inhibitors of human RGS4. P49798. HEK293 M3R/RGS4 inducible, Fluo-4 calcium flux; hits give high values; triggered by carbachol at its EC20. B-score at 10 µM. 310,000 compounds, 0.45% hits. AID 463165;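 active = B-score, a plate-corrected calcium signal, over three deviations above library mean, with baseline fluorescence within five deviations of library mean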;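 note: RGS4 expression induced by doxycycline in cells with stable M3 receptor; B-score is computed from the integrated fluorescence ratio over baseline after carbachol; higher B-score means a larger calcium signal and so more RGS4 inhibition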
Target sequence (P49798 whole entry, looked up): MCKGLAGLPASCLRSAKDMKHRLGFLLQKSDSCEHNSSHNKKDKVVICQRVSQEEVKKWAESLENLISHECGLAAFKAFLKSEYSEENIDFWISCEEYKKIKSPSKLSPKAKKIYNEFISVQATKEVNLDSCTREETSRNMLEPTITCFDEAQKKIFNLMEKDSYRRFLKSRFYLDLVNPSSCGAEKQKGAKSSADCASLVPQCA
MrgX1 agonist: human MrgX1 receptor agonism, primary screen; Q96LB2; MrgX1-HEK293 cells, Fluo-4 calcium fluorescence, agonist mode; hits give high values; B-score at 10 µM; 310,000 compounds, 0.44% hits;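 active = calcium response B-score plate-corrected fluorescence ratio at least 3 library SD, with starting fluorescence B-score inside 5 SD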
Target sequence (Q96LB2 whole entry, looked up): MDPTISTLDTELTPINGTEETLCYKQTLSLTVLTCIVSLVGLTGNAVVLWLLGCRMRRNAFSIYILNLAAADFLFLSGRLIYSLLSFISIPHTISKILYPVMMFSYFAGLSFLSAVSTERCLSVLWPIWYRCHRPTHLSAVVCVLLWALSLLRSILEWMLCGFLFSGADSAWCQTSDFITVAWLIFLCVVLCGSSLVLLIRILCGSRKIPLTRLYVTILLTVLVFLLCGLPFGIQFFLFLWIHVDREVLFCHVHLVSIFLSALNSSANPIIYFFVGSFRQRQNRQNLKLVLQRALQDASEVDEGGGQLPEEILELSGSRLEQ
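times = overnight plating, then 30 min 37 °C plus 30 min room-temperature dye loading | assay system = stable human MrgX1 HEK293 cell line | input = fifteen thousand cells per well | signal = kinetic calcium dye fluorescence, Fluo-4 NW | dosing = compound delivered in addition one of three | read-out = B-scored fluorescence response ratio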
MrgX1 PAM: allosterically activates human MrgX1 receptor signaling. MrgX1-HEK293, Fluo-4 calcium flux, FDSS; hits give high values. B-score at 10 µM. 310,000 compounds, 0.63% hits. AID 588675;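 active = plate-corrected calcium response at least 3 library SD above typical, normal starting fluorescence, not activating the receptor alone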;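 note: compound read alongside a low EC10 to EC30 dose of BAM8-22 agonist; peak minus trough fluorescence over baseline measured at the second addition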
RGS4 pot: potentiators or activators of RGS4; B-score at 10 µM; HEK293 M3R/inducible RGS4, carbachol calcium flux Fluo4; hits give low values; 310,000 compounds, 0.92% hits;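 active = B-score of the integrated calcium signal more than 4 SD below the library mean, with starting fluorescence not abnormally high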;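 note: negative B-score means reduced calcium response which marks RGS4 activation or potentiation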
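System – HEK293 FlpIn-TREx cells, stable M3R, doxycycline-inducible RGS4 · Reagent – ECmax carbachol challenge · Times – compound preincubation 20 min at room temperature before agonist · Technique – Fluo4 fluorescence kinetic imaging of calcium · Measure – B score of integrated Fluo4 ratio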
MrgX1 antagonist: antagonists of human MrgX1 receptor | MRGX1-HEK293 calcium flux, Fluo-4, BAM8-22 antagonism; hits give low values | B-score at 10 µM | 310,000 compounds, 1.3% hits | AID 588676;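 active = calcium-response B-score plate-corrected more than 3 library SD below zero, starting fluorescence within 5 deviations, no agonist response on first addition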;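 note: peak minus trough fluorescence over baseline after final BAM8-22 challenge near maximal dose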
MrgX1 ag reconf: confirmation of human MrgX1 receptor agonists; shares compounds with MrgX1 agonist; AID 602412; 600 compounds, 78% hits; activation, % at 10 µM; MrgX1-HEK293, Fluo-4 calcium fluorescence, FDSS;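 active = calcium signal rise, corrected for plate position, at least 3 library SD high, with starting brightness within 5 such deviations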; note: reference of the scale not given here
HEK293 Ca flux: activity in parental HEK293 cells lacking MrgX1. 4,000 compounds, 2% hits. AID 624111. shares compounds with MrgX1 antagonist. fluorescence ratio F(max-min)/F0 at 10 µM. Fluo-4 calcium fluorescence, FDSS;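 active = duplicate-averaged calcium fluorescence ratio at least three times the standard deviation of buffer wells, a nonspecific response in parental cells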
HEK293 Ca counter: counter-screen for MrgX1 allosteric activators: effect in parental HEK293 cells; shares compounds with MrgX1 antagonist; parental HEK293 calcium flux, Fluo-4 fluorescence ratio; hits give high values; fluorescence ratio F(max-min)/F0 at 10 µM; 4,000 compounds, 0.4% hits;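 active = calcium fluorescence ratio, averaged over duplicates, at least 3 SD of the buffer-well ratio, meaning a nonspecific response in receptor-free cells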;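 note: untransfected parental HEK293 lacking MrgX1 used as counterscreen for MrgX1 allosteric activators; fluorescence change taken during the second addition on a kinetic imager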
HEK293 Ca cntr2: counter-screen for MrgX1 activators: effect in parental HEK293 cells; Fluo-4 calcium fluorescence (FDSS); hits give high values; 4,000 compounds, 8.7% hits; fluorescence ratio F(max-min)/F0 at 10 µM; AID 624115; shares compounds with MrgX1 antagonist;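 active = calcium fluorescence ratio at least three times the spread of buffer wells, meaning a non-specific response in parental cells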
* marks the source's active call; other numbers are inactive results; i = inactive; . = not tested or not shown.

SMILES	RGS4 block	MrgX1 agonist	MrgX1 PAM	RGS4 pot	MrgX1 antagonist	MrgX1 ag reconf	HEK293 Ca flux	HEK293 Ca counter	HEK293 Ca cntr2
COc1ccc(CN2CCCC(C(=O)c3ccc(SC)cc3)C2)cc1Cn1cccn1 (stereo not given)	i	i	i	i	i	.	.	.	.
COc1ccc(C(=O)c2no[n+]([O-])c2C(=O)c2ccc(OC)cc2)cc1	i	67*	i	i	i	186%*	i	i	57*
COC(=O)Cn1c(=O)c2c(n(Cc3ccccc3)c1=O)N/C(=C/c1ccc(Br)cc1)C2=O	i	45*	i	i	i	383%*	i	i	72*
O=C1Cc2ccccc2Sc2ccc(O)cc21	i	29*	i	i	i	114%*	i	i	i
Cc1ccc(NC(=O)N2CCCC2C(=O)Nc2nnc(C(C)C)s2)cc1 (stereo not given)	i	i	i	i	i	.	.	.	.
Nc1ccc(-c2cnc3ccccc3n2)cc1	i	28*	i	i	i	87%*	i	i	i
Cc1ccc(-n2cc(CNCCc3ncc(C)[nH]3)c(-c3ccc(F)cc3)n2)cc1	i	i	i	i	i	.	.	.	.
Cc1ccccc1NC(=O)CN1CCOCC1	i	35*	i	i	i	i	i	i	i
COC(=O)C1=C(C)OC(N)=C(C#N)C1c1cc(OC)c(OCC(N)=O)cc1Cl (stereo not given)	i	43*	i	i	i	230%*	i	i	56*
O=C(Nc1ccc(Br)cc1Cl)c1ccc2c(=O)n3c(nc2c1)CCC3	i	55*	i	i	i	468%*	i	i	102*
CCOC(=O)COc1nc(-c2ccc(C)cc2)cc(-c2ccco2)c1C#N	i	i	i	i	i	.	.	.	.
Cc1ccc(-n2c(CCC(=O)O)ccc2-c2cccs2)cc1C	i	29*	i	i	i	216%*	i	i	i
S=C(NCc1ccc(Cl)cc1)NN1CCOCC1	i	i	i	i	i	.	.	.	.
CCCCCCNS(=O)(=O)c1ccc(NC(=O)C2CCCO2)cc1 (stereo not given)	i	i	i	i	i	.	.	.	.
COC(=O)C1=C(C)OC(N)=C(C#N)C1c1ccccc1F (stereo not given)	i	27*	i	i	i	170%*	i	i	64*
O=C(O)CSCC(=O)N1N=C2/C(=C/c3ccccc3)CCCC2C1c1ccccc1 (stereo not given)	i	i	i	i	i	.	.	.	.
OC(C#Cc1ccccn1)c1cccs1 (stereo not given)	i	44*	i	i	i	i	i	i	i
Cc1ccc(-n2c(=O)[nH]c3c(oc4ccccc43)c2=O)cc1	i	78*	i	i	i	396%*	i	i	118*
CNC(=O)c1cc2cc(OC)ccc2oc1=O	i	i	i	i	i	.	.	.	.
COc1ccccc1-c1ccc(/C=C2\C=CC(=O)O2)o1	i	91*	i	i	i	i	0.2*	i	i
O=C(O)c1ccc(CNCc2ccc(Cl)cc2)cc1	i	i	i	i	i	.	.	.	.
Cc1c(Cc2ccccc2)c(=O)oc2cc(OC(C)C(=O)NCC3CCC(C(=O)O)CC3)c(Cl)cc12 (stereo not given)	i	i	i	i	i	.	.	.	.
CC(C)(C)CC(=O)NCCCCCCNC(=O)CC(C)(C)C	i	i	i	i	i	.	.	.	.
CC(=O)c1c(C)[nH]c(C(=O)COC(=O)c2cc(S(=O)(=O)N(C)c3ccccc3)ccc2Cl)c1C	i	i	i	i	i	.	.	.	.
CCOc1ccccc1NC(=O)CSc1ccc(-c2sc(C)nc2C)nn1	i	37*	i	i	i	170%*	i	i	i
SMILES	RGS4 block	MrgX1 agonist	MrgX1 PAM	RGS4 pot	MrgX1 antagonist	MrgX1 ag reconf	HEK293 Ca flux	HEK293 Ca counter	HEK293 Ca cntr2
Fc1cccc(Cl)c1CN1CCN(c2nc3ccccc3s2)CC1	i	31*	i	i	i	224%*	i	i	i
COc1ccc(OC)c(CCNC(=O)c2ccc3c(c2)N(Cc2ccc(F)cc2)CCS3)c1	i	i	i	i	i	.	.	.	.
CC1=NN(c2ccccc2)C(=O)/C1=C/c1cccc(C)c1	i	i	i	i	i	.	.	.	.
CC(=O)[C@@]1(O)CC[C@H]2[C@@H]3CCC4=CC(=O)CC[C@]4(C)[C@H]3[C@@H](O)C[C@@]21C	i	48*	i	i	i	i	i	i	i
Cn1c2ccccc2c(=O)c2c(=O)n(Cc3ccco3)c(-c3ccc(C(C)(C)C)cc3)nc21	i	i	i	i	i	.	.	.	.
Nc1ccc2c(c1)CC(=O)c1ccccc1S2	i	42*	i	i	i	102%*	i	i	i
O=C(NCCc1ccc(F)cc1)c1ccc2c(=O)n3c(nc2c1)CCC3	i	32*	i	i	i	217%*	i	i	52*
CCOCCCNC(=O)CSc1nc2nc(C)c(Cc3ccccc3)c(C)n2n1	i	i	i	i	i	.	.	.	.
CN1CCCC(OC(=O)c2cccc(Br)c2)C1 (stereo not given)	i	i	i	i	i	.	.	.	.
CCc1ccc(C(C(=O)NCc2ccc(OC)cc2)N(CCOC)C(=O)Cc2cccs2)cc1 (stereo not given)	i	i	i	i	i	.	.	.	.
O=c1c2cc(Cl)ccc2nc(-c2ccc([N+](=O)[O-])cc2)n1O	i	72*	i	i	i	270%*	i	i	63*
COc1cc(C(=O)CCN2CCC(c3ccccc3)C2)cc(OC)c1OC (stereo not given)	i	i	i	i	i	.	.	.	.
C=CCSc1nnc(CC(OC)OC)n1-c1ccccc1	i	i	i	i	i	.	.	.	.
Cc1cc(-c2nn(-c3ccccc3F)cc2CN2CCN(c3ccncc3)CC2)c(C)s1	i	56*	i	i	i	268%*	i	i	i
N=C(N)SCc1ccc(Cl)cc1Cl	i	39*	i	i	i	219%*	i	i	i
COc1cccc(CNC(=O)CCC2CCCN(c3cc(C)nc(N)n3)C2)c1 (stereo not given)	i	30*	i	i	i	i	i	i	i
